Among the data in ChEMBL document CHEMBL2311482, “Antiproliferative and apoptotic effects of compounds from the flower of Mammea siamensis (Miq.) T. Anders. on human cancer cell lines” (Bioorg Med Chem Lett, 2013) are IC50 and Activity values, retold here.

Activity calls are given as the source filed them. The rule behind the calls is not given here.

Assay [1] has as its system HL-60. The experiment in a line: Cytotoxicity against human HL60 cells assessed as cell viability after 24 hrs by MTT assay. Type of assay: functional, cell-based. Conditions: HL-60, 24 h. In a few lines:
(§1)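 Cells exposed to compounds at 3.125 to 50 µM for 24 h; proliferation read by MTT assay; IC50 (µM) reported. Panel: leukemia lines HL-60, U937, THP-1, Jurkat; stomach KATO III; colon HCT-15; hepatoma HepG2; normal skin fibroblasts NB1RGB and HF-19.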
Background: Formazan colour is commonly taken as a measure of viable cells.

Assay [2] concerns HepG2. The experiment in a line: Cytotoxicity against human HepG2 cells assessed as cell viability after 24 hrs by MTT assay. Type of assay: functional, cell-based. Conditions: HepG2, 24 h. In a few lines: as §1
Assay [3] in a line: Cytotoxicity against human NB1RGB cells assessed as cell viability after 24 hrs by MTT assay. In kind it is cell-based. In a few lines:
as §1

The test system of assay [4] is Jurkat. The experiment in a line: Cytotoxicity against human Jurkat cells assessed as cell viability after 24 hrs by MTT assay. Type of assay: functional, cell-based. In a few lines: as §1
For assay [5], the system named is HCT-15. The experiment in a line: Cytotoxicity against human HCT15 cells assessed as cell viability after 24 hrs by MTT assay. Conditions: HCT-15, 24 h. Type of assay: functional, cell-based. In a few lines:
as §1

Assay [6] can be described thus: Cytotoxicity against human HF19 cells assessed as cell viability after 24 hrs by MTT assay. In kind it is cell-based. Conditions: HF19, 24 h. An outline of the steps: as §1
A short description of assay [7]: Cytotoxicity against human KATO III cells assessed as cell viability after 24 hrs by MTT assay. In kind it is functional, cell-based. An outline of the steps: as §1
Assay [8] deals with THP-1. The experiment in a line: Cytotoxicity against human THP1 cells assessed as cell viability after 24 hrs by MTT assay. In kind it is functional, cell-based. Conditions: THP-1, 24 h. An outline of the steps: as §1
In assay [9] the test system is U-937. In words: Cytotoxicity against human U937 cells assessed as cell viability after 24 hrs by MTT assay. Type of assay: functional, cell-based. Conditions: U-937, 24 h. In a few lines: as §1
In assay [10] the test system is HL-60. The experiment in a line: Induction of apoptosis in human HL60 cells assessed as DNA fragmentation at 12.5 uM after 24 hrs by agarose gel electrophoresis. In kind it is functional, cell-based. An outline of the steps:
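HL-60 cells treated with 12.5 µM compound for 24 h; DNA extracted and laddering resolved by agarose gel electrophoresis against a 100 bp marker; representative of three independent experiments.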

Assay [11] deals with HL-60. In words: Induction of apoptosis in human HL60 cells assessed as chromatin condensation at 12.5 uM after 24 hrs by Hoechst 33258 staining-based fluorescent microscopy. In kind it is functional, cell-based. An outline of the steps: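 Nuclear morphology: HL-60 cells treated 24 h with 12.5 µM compound, stained with Hoechst 33258, and viewed by fluorescence microscopy at ×400; representative of three independent experiments.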

Assay [12] relates to HL-60. The experiment in a line: Induction of apoptosis in human HL60 cells assessed as DNA fragmentation at 12.5 uM after 24 hrs by agarose gel electrophoresis in presence of caspase inhibitior Z-VAD-FMK and Z-DEVD-FMK. In kind it is functional, cell-based. An outline of the steps: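 HL-60 cells pretreated 1 h with 50 µM caspase inhibitor (z-VAD-FMK, broad; z-DEVD-FMK, caspase-3), then given 12.5 µM compound for 24 h; DNA fragmentation by agarose gel electrophoresis; representative of three independent experiments.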

In assay [13] the test system is HL-60. The experiment in a line: Induction of apoptosis in human HL60 cells assessed as PARP cleavage at 12.5 uM by Western blot analysis. Type of assay: functional, cell-based. Conditions: TDE = time-dependent effect. In a few lines:
(§2)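 HL-60 cells given 12.5 µM compound for 6–24 h, then lysed; caspase-3 and PARP (cleavage) probed by Western blot with β-actin as loading control; representative of three independent experiments.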

For assay [14], the system named is HL-60. In words: Induction of apoptosis in human HL60 cells assessed as activation of caspase 3 at 12.5 uM by Western blot analysis. In kind it is functional, cell-based. Conditions: TDE = time-dependent effect. An outline of the steps: as §2
The test system of assay [15] is HL-60. The experiment in a line: Induction of apoptosis in human HL60 cells assessed as DNA fragmentation at 12.5 uM by agarose gel electrophoresis. In kind it is functional, cell-based. Conditions: TDE = time-dependent effect. An outline of the steps: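 Time course: HL-60 cells exposed to 12.5 µM compound for 6–24 h; DNA fragmentation assessed by agarose gel electrophoresis; representative of three independent experiments.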

On to `CCCC(=O)c1c2c(c3oc(=O)cc(CCC)c3c1O)C=CC(C)(C)O2`, for which the IC50 is 37.2 µM in assay [1]; more than 50 µM in assay [2]; more than 50 µM in assay [3]; more than 50 µM in assay [4]; more than 50 µM in [5]; more than 50 µM in [6]. Moreover, the IC50 in [7] is more than 50 µM; in assay [8], more than 50 µM; in [9] it was 47.6 µM. Also, the outcome in [10] was inactive.
On to `O=c1cc(-c2ccc(O)c(-c3c(O)cc(O)c4c(=O)cc(-c5ccc(O)cc5)oc34)c2)oc2cc(O)cc(O)c12` [AMENTOFLAVONE], for which the IC50 in [1], in [2], in assay [3], in assay [4], in [5] and in assay [6] was more than 50 µM in each case. For the same compound, the IC50 in assay [7], in assay [8] and in assay [9] was more than 50 µM each time. Moreover, the outcome in [10] was inactive.
In the case of `O=c1cc(-c2ccc(O)cc2)oc2cc(O)c([C@@H]3O[C@H](CO)[C@@H](O)[C@H](O)[C@H]3O)c(O)c12` [ISOVITEXIN], the IC50 in [1], in [2], in assay [3], in assay [4], in assay [5] and in assay [6] was more than 50 µM in each case. The IC50 in assay [7], in assay [8] and in assay [9] was more than 50 µM throughout. In addition, in assay [10], the outcome was inactive.
For the compound `CCCC(=O)c1c(O)c(C/C=C(\C)CCC=C(C)C)c(O)c2c([C@@H](O)CC)cc(=O)oc12` [KAYEASSAMIN A], the 50% inhibitory concentration (IC50) in [1] is 11.9 µM; in assay [2] it was more than 50 µM; in [3], more than 50 µM; in [4], 19.8 µM; in assay [5], more than 50 µM; in assay [6], more than 50 µM. Further, the IC50 was 12 µM in [7], 16.7 µM in assay [8] and 19.9 µM in assay [9]. Moreover, the outcome in assay [11] and in assay [10] was Active. The result in assay [12] was inactive. The Activity entry in assay [13], in [14] and in [15] was “tde” throughout.
Take `CCC(C)C(=O)c1c(O)c(C/C=C(\C)CCC=C(C)C)c(O)c2c([C@@H](O)CC)cc(=O)oc12` (some centres not stated) [SURANGIN C]: the IC50 in [1] is 13.3 µM; in assay [2], more than 50 µM; in assay [3], more than 50 µM; in assay [4] it was 23.1 µM; in assay [5], more than 50 µM; in assay [6], more than 50 µM. The half-inhibitory concentration (IC50) in assay [7] was 10.6 µM; in assay [8] it was 21.5 µM; in assay [9], 27.6 µM. The outcome in assay [11] and in assay [10] was Active.
On to `CCC(C)C(=O)c1c(O)c2c(c3c([C@@H](O)CC)cc(=O)oc13)OC(C(C)(C)O)C2` (some centres not stated), for which the IC50 was 29.2 µM in assay [1]; more than 50 µM in assay [2]; more than 50 µM in assay [3]; more than 50 µM in assay [4]; more than 50 µM in assay [5]; more than 50 µM in assay [6]. The IC50 in [7] is more than 50 µM; in [8] it was 40.6 µM; in assay [9], 33.4 µM. Besides, in assay [10], the result was inactive.
In the case of `CCC(C)C(=O)c1c(O)c(CC=C(C)C)c(O)c2c([C@@H](O)CC)cc(=O)oc12` (some centres not stated), the IC50 in assay [1] is 13.7 µM; in assay [2] it was more than 50 µM; in assay [3], more than 50 µM; in [4], 29.9 µM; in assay [5], more than 50 µM; in assay [6], more than 50 µM. The IC50 in [7] is 24.1 µM; in [8] it was 9.23 µM; in [9] it was 18.8 µM. In addition, the outcome in assay [11] and in [10] was Active.

As a reminder, the IC50 is the midpoint of a concentration-inhibition curve.
